Reference: ChEMBL document CHEMBL1157208, “Synthesis and CNS depressant activity of some novel 3-[5-substituted 1,3,4-thiadiazole-2-yl]-2-styryl quinazoline-4(3H)-ones” (Eur J Med Chem, 2008)
Active and inactive are the calls of the source. The calls are words filed in the database; no cut-off is given here.

Tests used:
Mus musculus [1] = assay: Neurotoxicity in mouse at 300 mg/kg, ip after 4 hrs by rotarod test; assay type: toxicity, organism-based; set-up: dose 300 mg/kg, route intraperitoneal; conditions: in vivo
Outline: (§1)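 Mice dosed i.p. at 30, 100 and 300 mg/kg in PEG 400 were examined 0.5 and 4 h later on a rotorod. Animals were pre-trained on a 3.2 cm rod turning at 6 rpm. Neurotoxicity meant failing to keep equilibrium for at least 1 min in each of three trials. The value is the minimum dose affecting half or more of the animals.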

Mus musculus [2] = assay: Anticonvulsant activity in mouse assessed as inhibition of maximal electroshock-induced seizures at 300 mg/kg, ip after 0.5 hrs; assay type: functional, organism-based; set-up: dose 300 mg/kg
Outline: (§2)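 Male albino mice (CF-1 or Swiss, 18–25 g) received compound suspended in polyethylene glycol 400, i.p., 0.01 ml/g, at 30, 100 and 300 mg/kg. Maximal electroshock and subcutaneous pentylenetetrazole seizure tests were run at 0.5 and 4 h by a previously reported procedure.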

Mus musculus [3] = assay: Anticonvulsant activity in ip dosed mouse assessed as inhibition of pentylenetetrazole-induced seizure after 0.5 hrs; assay type: functional; outline: as §2
Mus musculus [4] = assay: Anticonvulsant activity in mouse assessed as inhibition of maximal electroshock-induced seizures at 300 mg/kg, ip after 4 hrs; assay type: functional, organism-based; set-up: dose 300 mg/kg; outline: as §2
Mus musculus [5] = assay: Anticonvulsant activity in mouse assessed as inhibition of pentylenetetrazole-induced seizure at 300 mg/kg, ip after 4 hrs; assay type: functional, organism-based; set-up: dose 300 mg/kg; outline: as §2
Mus musculus [6] = assay: Neurotoxicity in mouse at 300 mg/kg, ip after 0.5 hrs by rotarod test; assay type: toxicity, organism-based; set-up: dose 300 mg/kg, route intraperitoneal; conditions: in vivo; outline: as §1
Mus musculus [7] = assay: Sedative-hypnotic effect in mouse assessed as decrease locomotor activity score at 100 mg/kg, ip after 1 hr by actophotometer; assay type: functional; conditions: route intraperitoneal
Outline: (§3)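 Locomotor activity in mice was read as a digital photocell score on an actophotometer. Baseline was taken 24 h before treatment, then at 30 min and 1 h after 100 mg/kg i.p. Controls received PEG 400. Percent decrease was calculated from the 1 h values. Results are mean ± SEM of six mice, compared with Student's t test.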

Mus musculus [8] = assay: Sedative-hypnotic effect in mouse assessed as inhibition of locomotor activity at 100 mg/kg, ip by actophotometer; assay type: functional; conditions: route intraperitoneal; outline: as §3
Mus musculus [9] = assay: Anticonvulsant activity in mouse assessed as inhibition of pentylenetetrazole-induced seizure at 300 mg/kg, ip after 0.5 hrs; assay type: functional, organism-based; set-up: dose 300 mg/kg; outline: as §2
Mus musculus [10] = assay: Sedative-hypnotic effect in mouse assessed as decrease locomotor activity score at 100 mg/kg, ip after 0.5 hrs by actophotometer; assay type: functional; conditions: route intraperitoneal; outline: as §3
Mus musculus [11] = assay: Sedative-hypnotic effect in mouse assessed as decrease locomotor activity score at 25 mg/kg, po after 1 hr by actophotometer; assay type: functional
Mus musculus [12] = assay: Neurotoxicity in ip dosed mouse after 0.5 hrs by rotarod test; assay type: toxicity, organism-based; conditions: in vivo; outline: as §1
Mus musculus [13] = assay: Sedative-hypnotic effect in mouse assessed as inhibition of locomotor activity at 25 mg/kg, po by actophotometer; assay type: functional
Mus musculus [14] = assay: Sedative-hypnotic effect in mouse assessed as decrease locomotor activity score at 25 mg/kg, po after 0.5 hrs by actophotometer; assay type: functional
Mus musculus [15] = assay: Anticonvulsant activity in ip dosed mouse assessed as inhibition of maximal electroshock-induced seizures after 0.5 hrs; assay type: functional; outline: as §2
Mus musculus [16] = assay: Neurotoxicity in ip dosed mouse after 4 hrs by rotarod test; assay type: toxicity, organism-based; conditions: in vivo; outline: as §1
Mus musculus [17] = assay: Anticonvulsant activity in ip dosed mouse assessed as inhibition of maximal electroshock-induced seizures after 4 hrs; assay type: functional; outline: as §2
Mus musculus [18] = assay: Anticonvulsant activity in ip dosed mouse assessed as inhibition of pentylenetetrazole-induced seizure after 4 hrs; assay type: functional; outline: as §2
Rattus norvegicus = assay: Antidepressant activity in Wistar rat assessed as increase in immobility time at 30 mg/kg, ip after 30 mins by forced-swimming test; assay type: functional; conditions: route intraperitoneal
Mus musculus [19] = assay: Toxicity in mouse at 300 mg/kg, ip; assay type: organism-based; set-up: dose 300 mg/kg, route intraperitoneal; conditions: in vivo
Mus musculus [20] = assay: Neurotoxicity in mouse at 100 mg/kg, ip after 0.25 hrs by rotarod test; assay type: toxicity, organism-based; set-up: dose 100 mg/kg, route intraperitoneal; conditions: in vivo
Mus musculus [21] = assay: Neurotoxicity in mouse at 100 mg/kg, ip after 1 hr by rotarod test; assay type: toxicity, organism-based; set-up: dose 100 mg/kg, route intraperitoneal; conditions: in vivo
Mus musculus [22] = assay: Neurotoxicity in mouse assessed as loss of righting reflux at 100 mg/kg, ip after 0.5 hrs; assay type: toxicity, organism-based; set-up: dose 100 mg/kg, route intraperitoneal; conditions: in vivo

| SMILES | Activity (Mus musculus [1]) | Activity (Mus musculus [2]) | Activity (Mus musculus [4]) | Activity (Mus musculus [5]) | Activity (Mus musculus [6]) | Activity (Mus musculus [7]) | inhibition in vivo at 100 mg/kg (Mus musculus [8]) [%] | Activity (Mus musculus [9]) | Activity (Mus musculus [10]) | Activity (Mus musculus [17]) [mg/kg] | other results |
| --- | --- | --- | --- | --- | --- | --- | --- | --- | --- | --- | --- |
| CCCC(CCC)C(=O)[O-].[Na+] [VALPROATE SODIUM] | Not Active | inactive | inactive | inactive | Not Active | – | – | – | – | – | Activity (Mus musculus [3]): 300 mg/kg |
| Cc1ccc(/C=C/c2nc3ccccc3c(=O)n2-c2nnc(-c3ccccc3)s2)cc1 | Not Active | inactive | inactive | inactive | Not Active | 185.15 | 55 | inactive | 353.52 | – | – |
| O=C1NC(=O)C(c2ccccc2)(c2ccccc2)N1 [PHENYTOIN] | – | – | – | inactive | – | – | – | inactive | – | 30 | Activity (Mus musculus [11]): 164.1; Activity (Mus musculus [12]): 100 mg/kg; inhibition in vivo at 25 mg/kg (Mus musculus [13]): 70%; Activity (Mus musculus [14]): 251.02; Activity (Mus musculus [15]): 30 mg/kg; Activity (Mus musculus [16]): 100 mg/kg |
| O=c1c2ccccc2nc(/C=C/c2ccccc2)n1-c1nnc(/C=C/c2ccccc2)s1 | Not Active | inactive | inactive | inactive | – | 489.92 | – | inactive | 372.87 | – | Activity (Mus musculus [12]): 300 mg/kg |
| CCC1(C)CC(=O)NC1=O (centres undefined) [ETHOSUXIMIDE] | Not Active | inactive | inactive | inactive | Not Active | – | – | – | – | – | Activity (Mus musculus [3]): 300 mg/kg |
| COc1ccc(/C=C/c2nc3ccccc3c(=O)n2-c2nnc(-c3cccc(Cl)c3)s2)cc1 | Not Active | inactive | – | inactive | Not Active | 110.45 | 66 | inactive | 292.39 | 300 | – |
| O=c1c2ccccc2nc(/C=C/c2ccccc2)n1-c1nnc(-c2ccc(Cl)cc2)s1 | Not Active | – | – | – | Not Active | 132.04 | 68 | – | 250.62 | 100 | Activity (Mus musculus [18]): 300 mg/kg; Activity (Mus musculus [3]): 300 mg/kg; Activity (Mus musculus [15]): 100 mg/kg |
| COc1ccc(/C=C/c2nc3ccccc3c(=O)n2-c2nnc(/C=C/c3ccccc3)s2)cc1 | Not Active | inactive | inactive | inactive | Not Active | 228.32 | 51 | inactive | 362.37 | – | – |
| COc1ccc(-c2nnc(-n3c(/C=C/c4ccccc4)nc4ccccc4c3=O)s2)cc1 | Not Active | inactive | inactive | inactive | Not Active | 266.36 | 36 | inactive | 381.82 | – | – |
| NC(=O)N1c2ccccc2C=Cc2ccccc21 [CARBAMAZEPINE] | – | – | – | – | – | – | – | – | – | 100 | Activity (Mus musculus [18]): 300 mg/kg; Activity (Mus musculus [12]): 100 mg/kg; Activity (Mus musculus [3]): 100 mg/kg; Activity (Mus musculus [15]): 30 mg/kg; Activity (Mus musculus [16]): 300 mg/kg; Activity (Rattus norvegicus): 240.3 s |
| O=c1c2ccccc2nc(/C=C/c2ccccc2)n1-c1nnc(-c2ccccc2)s1 | Not Active | – | inactive | – | Not Active | 249.45 | 55 | inactive | 472.31 | – | Activity (Mus musculus [15]): 30 mg/kg; Activity (Mus musculus [19]): Toxic |
| COc1ccc(-c2nnc(-n3c(/C=C/c4ccc(C)cc4)nc4ccccc4c3=O)s2)cc1 | Not Active | inactive | inactive | inactive | Not Active | 137.19 | 65 | inactive | 272.19 | – | – |
| COc1ccc(/C=C/c2nc3ccccc3c(=O)n2-c2nnc(-c3ccc(C)cc3)s2)cc1 | Not Active | inactive | inactive | inactive | Not Active | 142.19 | 64 | – | 315.46 | – | Activity (Mus musculus [3]): 300 mg/kg |
| Cc1ccc(/C=C/c2nc3ccccc3c(=O)n2-c2nnc(-c3ccc(Cl)cc3)s2)cc1 | Not Active | inactive | – | inactive | Not Active | 153.08 | 64 | inactive | 373.56 | 300 | – |
| Cc1ccc(/C=C/c2nc3ccccc3c(=O)n2-c2nnc(-c3ccc(C)cc3)s2)cc1 | Not Active | inactive | inactive | inactive | Not Active | 92.2 | 71 | inactive | 291.39 | – | – |
| COc1ccc(/C=C/c2nc3ccccc3c(=O)n2-c2nnc(-c3ccc(Cl)cc3)s2)cc1 | Not Active | inactive | – | – | Not Active | 155.31 | 62 | – | 306.98 | 300 | Activity (Mus musculus [18]): 300 mg/kg |
| Cc1ccc(/C=C/c2nc3ccccc3c(=O)n2-c2nnc(/C=C/c3ccccc3)s2)cc1 | Not Active | inactive | inactive | inactive | Not Active | 123.32 | 67 | inactive | 310.32 | – | – |
| O=c1c2ccccc2nc(/C=C/c2ccccc2)n1-c1nnc(-c2cccc(Cl)c2)s1 | Not Active | inactive | – | inactive | – | 165.52 | 63 | inactive | 319.57 | 100 | Activity (Mus musculus [20]): Toxic; Activity (Mus musculus [12]): 300 mg/kg; Activity (Mus musculus [21]): Toxic |
| COc1ccc(/C=C/c2nc3ccccc3c(=O)n2-c2nnc(-c3ccccc3)s2)cc1 | Not Active | inactive | inactive | inactive | – | 210.24 | 55 | inactive | 419.24 | – | Activity (Mus musculus [22]): Toxic |
| Cc1ccc(-c2nnc(-n3c(/C=C/c4ccccc4)nc4ccccc4c3=O)s2)cc1 | Not Active | inactive | inactive | inactive | Not Active | 467 | – | inactive | 531 | – | – |
| Cc1ccc(/C=C/c2nc3ccccc3c(=O)n2-c2nnc(-c3cccc(Cl)c3)s2)cc1 | Not Active | inactive | inactive | – | Not Active | 128.94 | 65 | – | 298.67 | – | Activity (Mus musculus [18]): 300 mg/kg; Activity (Mus musculus [3]): 300 mg/kg |
| COc1ccc(/C=C/c2nc3ccccc3c(=O)n2-c2nnc(-c3ccc(OC)cc3)s2)cc1 | Not Active | inactive | inactive | inactive | – | 180.3 | 59 | inactive | 308.13 | – | Activity (Mus musculus [12]): 300 mg/kg |
